molecular target: T1, Zinc finger protein GLI1 (Homo sapiens, UniProt P08151); assay: Inhibition of exogenously transfected human Gli1-mediated transcriptional activity in mouse C3H10T1/2 cells after 24 hrs by luciferase reporter gene assay
T1 sequence (P08151 whole entry): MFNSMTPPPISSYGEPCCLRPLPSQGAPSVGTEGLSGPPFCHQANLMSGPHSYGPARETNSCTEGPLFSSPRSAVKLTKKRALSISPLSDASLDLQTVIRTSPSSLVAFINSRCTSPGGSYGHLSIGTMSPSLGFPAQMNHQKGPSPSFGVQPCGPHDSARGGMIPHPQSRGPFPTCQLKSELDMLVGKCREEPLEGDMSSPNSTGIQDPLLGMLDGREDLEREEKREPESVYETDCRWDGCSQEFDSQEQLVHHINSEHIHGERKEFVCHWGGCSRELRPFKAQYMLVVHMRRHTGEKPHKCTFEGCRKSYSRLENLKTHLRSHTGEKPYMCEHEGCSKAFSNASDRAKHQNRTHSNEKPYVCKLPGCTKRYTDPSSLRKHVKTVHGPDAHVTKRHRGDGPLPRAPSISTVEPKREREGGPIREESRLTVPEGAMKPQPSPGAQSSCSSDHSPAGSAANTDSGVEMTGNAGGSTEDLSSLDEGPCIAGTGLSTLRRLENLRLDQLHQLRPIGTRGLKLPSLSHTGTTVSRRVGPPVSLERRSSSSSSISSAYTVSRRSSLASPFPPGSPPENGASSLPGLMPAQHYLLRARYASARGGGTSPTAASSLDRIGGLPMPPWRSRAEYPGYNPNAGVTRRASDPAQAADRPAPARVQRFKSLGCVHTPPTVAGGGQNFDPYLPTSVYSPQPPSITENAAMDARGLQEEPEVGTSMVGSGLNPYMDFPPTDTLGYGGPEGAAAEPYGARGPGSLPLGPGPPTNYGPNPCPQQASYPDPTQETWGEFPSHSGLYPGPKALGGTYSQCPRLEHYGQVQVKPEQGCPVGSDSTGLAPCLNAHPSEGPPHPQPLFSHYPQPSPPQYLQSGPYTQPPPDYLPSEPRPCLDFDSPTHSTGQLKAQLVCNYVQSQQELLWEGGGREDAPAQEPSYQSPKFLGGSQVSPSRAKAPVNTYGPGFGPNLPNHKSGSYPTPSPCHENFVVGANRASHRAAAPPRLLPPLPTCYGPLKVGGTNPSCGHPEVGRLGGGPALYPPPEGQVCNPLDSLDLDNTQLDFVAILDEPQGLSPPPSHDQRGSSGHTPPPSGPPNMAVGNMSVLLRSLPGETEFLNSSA
Outline: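 They were replated 18 h later, given compound or DMSO 6 h after plating, and exposed for 24 h at 37 °C, 5% CO2. Lysate was read by dual luciferase as firefly/Renilla, triplicate, DMSO = 0%. IC50 came from curve fitting.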

| IC50 [µM] | SMILES |
| --- | --- |
| 9.4 | C[C@H](C(=O)N(CCc1ccc(O)cc1)CCc1ccc(O)cc1)c1cccc(C(=O)c2ccccc2)c1 [(S)-2-(3-Benzoylphenyl)-N,N-bis(4-hydroxyphenethyl)propanamide] |
| 6.9 | CCCN(CCc1ccc(O)cc1)C(=O)[C@@H](C)c1cccc(C(=O)c2ccccc2)c1 [(S)-2-(3-Benzoylphenyl)-N-(4-hydroxyphenethyl)-N-propylpropanamide] |
| 11.4 | C[C@H](C(=O)NCCc1ccc(O)cc1)c1cccc(C(=O)c2ccccc2)c1 [(S)-2-(3-Benzoylphenyl)-N-(4-hydroxyphenethyl)propanamide] |

Source: BindingDB's records for doi:10.1021/jm900106f (St. Jude Children'S Research Hospital, 2009)
